Data as given in ChEMBL document CHEMBL1136237, “2-piperidin-4-yl-benzimidazoles with broad spectrum antibacterial activities” (2003).
≈ marks a conversion by molar mass, not a printed value.

What was measured:
Staphylococcus aureus [1] = assay: Antibacterial activity determined against Staphylococcus aureus; type: functional
Outline: (§1)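 Broth microdilution: an overnight-culture bacterial suspension was added to compound in 2.5% DMSO in water, giving a final inoculum of about 10^2–10^3 CFU/well. Plates were incubated 20–24 h at 37 °C, and growth relative to a no-compound control was read as A595. MIC was given as a range: complete inhibition at the upper concentration, viable cells at the lower.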

[2] = Inhibition of bacterial transcription/translation
Escherichia coli [3] = assay: Antibacterial activity determined against Escherichia coli; type: functional; outline: as §1
Candida albicans = assay: Antifungal activity determined against Candida albicans 10231; type: functional
Outline: as §1, with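 “Candida albicans:” for “Broth microdilution:”, “yeast” for “bacterial”, “40–48” for “20–24”, “25” for “37”, “versus” for “relative to”, “higher” for “upper”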

Klebsiella pneumoniae = assay: Antibacterial activity determined against gram-negativeK. pneumoniae 13383; type: functional; outline: as §1
Proteus vulgaris = assay: Antibacterial activity determined against gram-negativeP. vulgaris 8427; type: functional; outline: as §1
Staphylococcus aureus [4] = assay: Antibacterial activity determined against gram-positive Staphylococcus aureus 13709; type: functional; outline: as §1
Enterococcus hirae = assay: Antibacterial activity determined against gram-positive Enterococcus hirae 29212; type: functional; outline: as §1
Streptococcus pneumoniae = assay: Antibacterial activity determined against gram-positive Streptococcus pneumoniae 6303; type: functional; outline: as §1
Escherichia coli [5] = assay: Antibacterial activity determined against gram-negativeE. coli 25922; type: functional; outline: as §1
Streptococcus pyogenes = assay: Antibacterial activity determined against gram-positive Streptococcus pyogenes 49399; type: functional; outline: as §1
Pseudomonas aeruginosa = assay: Antibacterial activity determined against gram-negativeP. aeruginosa 25416; type: functional; outline: as §1
Enterococcus faecalis [6] = assay: Antibacterial activity determined against Enterococcus faecalis ATCC 4200; type: functional; outline: as §1
Enterococcus faecalis [7] = assay: Antibacterial activity determined against Enterococcus faecalis ATCC 11823; type: functional; outline: as §1
Enterococcus faecium [8] = assay: Antibacterial activity determined against Enterococcus faecium ATCC 882; type: functional; outline: as §1
Enterococcus faecalis [9] = assay: Antibacterial activity determined against Enterococcus faecalis ATCC 828; type: functional; outline: as §1
Enterococcus faecalis [10] = assay: Antibacterial activity determined against Enterococcus faecalis ATCC 49757; type: functional; outline: as §1
Enterococcus faecalis [11] = assay: Antibacterial activity determined against Enterococcus faecalis ATCC 23241; type: functional; outline: as §1
Enterococcus faecium [12] = assay: Antibacterial activity determined against Enterococcus faecium ATCC 6569; type: functional; outline: as §1

Row | Structure (SMILES) | MIC (Staphylococcus aureus [1]) [µM] | IC50 [2] [µM] | MIC (Escherichia coli [3]) [µM] | MIC (Candida albicans) [µM] | MIC (Klebsiella pneumoniae) [µM] | MIC (Proteus vulgaris) [µM] | MIC (Staphylococcus aureus [4]) [µM] | MIC (Enterococcus hirae) [µM] | MIC (Streptococcus pneumoniae) [µM] | MIC (Escherichia coli [5]) [µM] | MIC (Streptococcus pyogenes) [µM] | MIC (Pseudomonas aeruginosa) [µM] | MIC (Enterococcus faecalis [6]) [µM] | MIC (Enterococcus faecalis [7]) [µM] | MIC (Enterococcus faecium [8]) [µM] | MIC (Enterococcus faecalis [9]) [µM] | MIC (Enterococcus faecalis [10]) [µM] | MIC (Enterococcus faecalis [11]) [µM] | MIC (Enterococcus faecium [12]) [µM]
1 | NC[C@@H]1O[C@H](O[C@H]2[C@@H](O)[C@H](O[C@@H]3[C@@H](O)[C@H](N)C[C@H](N)[C@H]3O[C@H]3O[C@H](CO)[C@@H](O)[C@H](O)[C@H]3N)O[C@@H]2CO)[C@H](N)[C@@H](O)[C@@H]1O [PAROMOMYCIN] | 1 (≈ 0.616 µg/mL) | 0.56 | 3 (≈ 1.85 µg/mL) |  |  |  |  |  |  |  |  |  |  |  |  |  |  |  | 
2 | Clc1cc2nc(C3CCNCC3)n(Cc3ccc(CNCCc4c[nH]cn4)cc3)c2cc1Cl | 6 (≈ 2.9 µg/mL) | 25 | 12 (≈ 5.8 µg/mL) | > 100 | 12 (≈ 5.8 µg/mL) | 25 (≈ 12.1 µg/mL) | 6 (≈ 2.9 µg/mL) | 3 (≈ 1.45 µg/mL) | 12 (≈ 5.8 µg/mL) | 12 (≈ 5.8 µg/mL) | 6 (≈ 2.9 µg/mL) | 25 (≈ 12.1 µg/mL) |  |  |  |  |  |  | 
3 | CCCCCCNCc1ccc(Cn2c(C3CCNCC3)nc3cc(Cl)c(Cl)cc32)cc1 | 3 (≈ 1.42 µg/mL) | > 100 | 6 (≈ 2.84 µg/mL) | 25 (≈ 11.8 µg/mL) | 6 (≈ 2.84 µg/mL) | 12 (≈ 5.68 µg/mL) | 3 (≈ 1.42 µg/mL) | 1 (≈ 0.473 µg/mL) | 6 (≈ 2.84 µg/mL) | 6 (≈ 2.84 µg/mL) | 3 (≈ 1.42 µg/mL) | 25 (≈ 11.8 µg/mL) | 3 (≈ 1.42 µg/mL) | 3 (≈ 1.42 µg/mL) | 3 (≈ 1.42 µg/mL) | 3 (≈ 1.42 µg/mL) | 3 (≈ 1.42 µg/mL) | 3 (≈ 1.42 µg/mL) | 3 (≈ 1.42 µg/mL)
4 | Clc1cc2nc(C3CCNCC3)n(Cc3ccc(CN4CCNCC4)cc3)c2cc1Cl | 6 (≈ 2.75 µg/mL) | > 100 | 12 (≈ 5.5 µg/mL) | 50 (≈ 22.9 µg/mL) | 6 (≈ 2.75 µg/mL) | 12 (≈ 5.5 µg/mL) | 6 (≈ 2.75 µg/mL) | 3 (≈ 1.38 µg/mL) | 12 (≈ 5.5 µg/mL) | 12 (≈ 5.5 µg/mL) | 6 (≈ 2.75 µg/mL) | 12 (≈ 5.5 µg/mL) | 12 (≈ 5.5 µg/mL) | 12 (≈ 5.5 µg/mL) | 6 (≈ 2.75 µg/mL) | 6 (≈ 2.75 µg/mL) | 12 (≈ 5.5 µg/mL) | 6 (≈ 2.75 µg/mL) | 6 (≈ 2.75 µg/mL)
5 | Clc1cc2nc(C3CCNCC3)n(Cc3ccc(CNC[C@@H]4CCCN4)cc3)c2cc1Cl | 12 (≈ 5.67 µg/mL) | > 100 | 12 (≈ 5.67 µg/mL) |  |  |  |  |  |  |  |  |  |  |  |  |  |  |  | 
6 | O=C(O)c1cn(C2CC2)c2cc(N3CCNCC3)c(F)cc2c1=O [CIPROFLOXACIN] | 0.75 (≈ 0.249 µg/mL) | > 100 | 0.75 (≈ 0.249 µg/mL) |  |  |  |  |  |  |  |  |  |  |  |  |  |  |  | 
7 | Clc1cc2nc(C3CCNCC3)n(Cc3ccc(CNCCc4cc5ccccc5[nH]4)cc3)c2cc1Cl | 12 (≈ 6.39 µg/mL) | > 100 | 12 (≈ 6.39 µg/mL) |  |  |  |  |  |  |  |  |  |  |  |  |  |  |  | 
8 | Clc1cc2nc(C3CCNCC3)n(Cc3ccc(CN4CCCNCC4)cc3)c2cc1Cl | 6 (≈ 2.83 µg/mL) | > 100 | 12 (≈ 5.67 µg/mL) | > 100 | 12 (≈ 5.67 µg/mL) | 25 (≈ 11.8 µg/mL) | 6 (≈ 2.83 µg/mL) | 3 (≈ 1.42 µg/mL) | 12 (≈ 5.67 µg/mL) | 12 (≈ 5.67 µg/mL) | 6 (≈ 2.83 µg/mL) | 25 (≈ 11.8 µg/mL) | 12 (≈ 5.67 µg/mL) | 12 (≈ 5.67 µg/mL) | 12 (≈ 5.67 µg/mL) | 12 (≈ 5.67 µg/mL) | 6 (≈ 2.83 µg/mL) | 12 (≈ 5.67 µg/mL) | 6 (≈ 2.83 µg/mL)
9 | NCCCNCc1ccc(Cn2c(C3CCNCC3)nc3cc(Cl)c(Cl)cc32)cc1 | 12 (≈ 5.36 µg/mL) | 20 | 50 (≈ 22.3 µg/mL) | > 100 | 25 (≈ 11.2 µg/mL) |  | 12 (≈ 5.36 µg/mL) | 6 (≈ 2.68 µg/mL) | 25 (≈ 11.2 µg/mL) | 50 (≈ 22.3 µg/mL) | 6 (≈ 2.68 µg/mL) | 25 (≈ 11.2 µg/mL) | 25 (≈ 11.2 µg/mL) | 12 (≈ 5.36 µg/mL) | 25 (≈ 11.2 µg/mL) | 12 (≈ 5.36 µg/mL) | 12 (≈ 5.36 µg/mL) | 25 (≈ 11.2 µg/mL) | 12 (≈ 5.36 µg/mL)
10 | O=[N+]([O-])c1ccc(Cn2c(C3CCNCC3)nc3cc(Cl)c(Cl)cc32)cc1 | 50 (≈ 20.3 µg/mL) | > 100 | > 100 |  |  |  |  |  |  |  |  |  |  |  |  |  |  |  | 
11 | O=C1c2ccccc2C(=O)N1Cc1ccc(Cn2c(C3CCNCC3)nc3cc(Cl)c(Cl)cc32)cc1 | 6 (≈ 3.12 µg/mL) | > 100 | 6 (≈ 3.12 µg/mL) | 50 (≈ 26 µg/mL) | 25 (≈ 13 µg/mL) | 25 (≈ 13 µg/mL) | 6 (≈ 3.12 µg/mL) | 3 (≈ 1.56 µg/mL) | 6 (≈ 3.12 µg/mL) | 6 (≈ 3.12 µg/mL) | 12 (≈ 6.23 µg/mL) | 12 (≈ 6.23 µg/mL) | 6 (≈ 3.12 µg/mL) | 3 (≈ 1.56 µg/mL) | 6 (≈ 3.12 µg/mL) | 6 (≈ 3.12 µg/mL) | 6 (≈ 3.12 µg/mL) | 6 (≈ 3.12 µg/mL) | 3 (≈ 1.56 µg/mL)
12 | Clc1cc2nc(C3CCNCC3)n(Cc3ccncc3)c2cc1Cl | 50 (≈ 18.1 µg/mL) | > 100 | 50 (≈ 18.1 µg/mL) |  |  |  |  |  |  |  |  |  |  |  |  |  |  |  | 
13 | NCCN(CCN)CCNCc1ccc(Cn2c(C3CCNCC3)nc3cc(Cl)c(Cl)cc32)cc1 | 3 (≈ 1.56 µg/mL) | 10 | 12 (≈ 6.22 µg/mL) | > 100 | 12 (≈ 6.22 µg/mL) | 25 (≈ 13 µg/mL) | 3 (≈ 1.56 µg/mL) | 3 (≈ 1.56 µg/mL) | 6 (≈ 3.11 µg/mL) | 12 (≈ 6.22 µg/mL) | 3 (≈ 1.56 µg/mL) | 12 (≈ 6.22 µg/mL) |  |  |  |  |  |  | 
